# Measured values from ChEMBL document CHEMBL3351523 (Bioorg Med Chem, 2014).
# Test system: not listed separately
# Experiment: Cytotoxicity against mock-infected human MT4 cells after 96 hrs by MTT assay
# Type: cell-based
# Settings: not given
# Outline: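 Exponentially growing MT-4 cells were seeded at 1 × 10^5 cells/mL in RPMI-1640 with 10% FBS and held at 37 °C, 5% CO2 with serial compound dilutions. Viability was read by MTT after 96 h. CC50 from linear regression against untreated controls.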
row,Structure (SMILES),CC50 at 96 h [µM]
1,c1ccc(-c2nc3ccccc3n2[C@H]2CCCN3CCCC[C@H]23)cc1,> 100
2,Clc1ccc2nc(-c3ccccc3)n([C@@H]3CCCN4CCCC[C@H]34)c2c1,> 100
3,FC(F)(F)c1ccc2c(c1)nc(-c1ccc(Cl)cc1)n2C[C@@H]1CCCN2CCCC[C@H]12,24
4,Clc1cc2nc(Cc3ccc(Br)cc3)[nH]c2cc1Cl,68

# Test system: not listed separately
# Experiment: Cytotoxicity against mock-infected african green monkey Vero 76 cells after 48 to 96 hrs by MTT assay
# Type: cell-based
# Settings: chlorocebus sabaeus, mock-infected Vero 76 cells
row,Structure (SMILES),CC50 [µM]
1,c1ccc(-c2nc3ccccc3n2[C@H]2CCCN3CCCC[C@H]23)cc1,≥ 100
2,Clc1ccc2nc(-c3ccccc3)n([C@@H]3CCCN4CCCC[C@H]34)c2c1,≥ 100
3,FC(F)(F)c1ccc2c(c1)nc(-c1ccc(Cl)cc1)n2C[C@@H]1CCCN2CCCC[C@H]12,24
4,Clc1cc2nc(Cc3ccc(Br)cc3)[nH]c2cc1Cl,73

# Test system: Human immunodeficiency virus 1
# Experiment: Antiviral activity against HIV1 infected in human MT4 cells assessed as inhibition of virus-induced cytopathogenicity after 4 days by MTT assay
# Type: functional, organism-based
# Settings: Human immunodeficiency virus 1, MT4, 96 h
# Outline: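 MT-4 cells (1 × 10^4/well in RPMI) were infected acutely with HIV-1 IIIB, 100 CCID50 (m.o.i. 0.01), with serial dilutions from 100 µM, 1:5. After 4 days at 37 °C, protection from virus-induced cytopathogenicity was read by MTT. EC50 came from linear regression against untreated controls.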
row,Structure (SMILES),EC50 [µM]
1,c1ccc(-c2nc3ccccc3n2[C@H]2CCCN3CCCC[C@H]23)cc1,> 100
2,Clc1ccc2nc(-c3ccccc3)n([C@@H]3CCCN4CCCC[C@H]34)c2c1,> 100
3,FC(F)(F)c1ccc2c(c1)nc(-c1ccc(Cl)cc1)n2C[C@@H]1CCCN2CCCC[C@H]12,> 100
4,Clc1cc2nc(Cc3ccc(Br)cc3)[nH]c2cc1Cl,> 100

# Test system: Coxsackievirus B5
# Experiment: Antiviral activity against Coxsackievirus B5 infected in african green monkey Vero 76 cells assessed as reduction in plaque number after 3 days by plaque reduction assay
# Type: functional, organism-based
# Settings: Enterovirus B, 72 h
row,Structure (SMILES),EC50 [µM]
1,c1ccc(-c2nc3ccccc3n2[C@H]2CCCN3CCCC[C@H]23)cc1,80
2,Clc1ccc2nc(-c3ccccc3)n([C@@H]3CCCN4CCCC[C@H]34)c2c1,32
3,FC(F)(F)c1ccc2c(c1)nc(-c1ccc(Cl)cc1)n2C[C@@H]1CCCN2CCCC[C@H]12,14
4,Clc1cc2nc(Cc3ccc(Br)cc3)[nH]c2cc1Cl,> 100

# Test system: Vaccinia virus
# Experiment: Antiviral activity against Vaccinia Virus infected in african green monkey Vero 76 cells assessed as reduction in plaque number after 3 days by plaque reduction assay
# Type: functional, organism-based
# Settings: Orthopoxvirus vaccinia, 72 h
row,Structure (SMILES),EC50 [µM]
1,c1ccc(-c2nc3ccccc3n2[C@H]2CCCN3CCCC[C@H]23)cc1,> 100
2,Clc1ccc2nc(-c3ccccc3)n([C@@H]3CCCN4CCCC[C@H]34)c2c1,> 100
3,FC(F)(F)c1ccc2c(c1)nc(-c1ccc(Cl)cc1)n2C[C@@H]1CCCN2CCCC[C@H]12,> 100
4,Clc1cc2nc(Cc3ccc(Br)cc3)[nH]c2cc1Cl,> 100

# Test system: Human alphaherpesvirus 1
# Experiment: Antiviral activity against HSV1 infected in african green monkey Vero 76 cells assessed as reduction in plaque number after 3 days by plaque reduction assay
# Type: functional, organism-based
# Settings: Human alphaherpesvirus 1, Vero, 72 h
row,Structure (SMILES),EC50 [µM]
1,c1ccc(-c2nc3ccccc3n2[C@H]2CCCN3CCCC[C@H]23)cc1,> 100
2,Clc1ccc2nc(-c3ccccc3)n([C@@H]3CCCN4CCCC[C@H]34)c2c1,> 100
3,FC(F)(F)c1ccc2c(c1)nc(-c1ccc(Cl)cc1)n2C[C@@H]1CCCN2CCCC[C@H]12,> 100
4,Clc1cc2nc(Cc3ccc(Br)cc3)[nH]c2cc1Cl,> 100

# Test system: Yellow fever virus
# Experiment: Antiviral activity against Yellow fever virus infected in BHK21 cells assessed as inhibition of virus-induced cytopathogenicity after 3 to 4 days by MTT assay
# Type: functional, organism-based
# Settings: BHK-21
row,Structure (SMILES),EC50 [µM]
1,c1ccc(-c2nc3ccccc3n2[C@H]2CCCN3CCCC[C@H]23)cc1,> 100
2,Clc1ccc2nc(-c3ccccc3)n([C@@H]3CCCN4CCCC[C@H]34)c2c1,> 100
3,FC(F)(F)c1ccc2c(c1)nc(-c1ccc(Cl)cc1)n2C[C@@H]1CCCN2CCCC[C@H]12,> 100
4,Clc1cc2nc(Cc3ccc(Br)cc3)[nH]c2cc1Cl,> 100

# Test system: Respiratory syncytial virus
# Experiment: Antiviral activity against Respiratory syncytial virus infected in african green monkey Vero 76 cells assessed as reduction in plaque number after 5 days by plaque reduction assay
# Type: functional, organism-based
# Settings: human respiratory syncytial virus, 120 h
row,Structure (SMILES),EC50 [µM]
1,c1ccc(-c2nc3ccccc3n2[C@H]2CCCN3CCCC[C@H]23)cc1,> 100
2,Clc1ccc2nc(-c3ccccc3)n([C@@H]3CCCN4CCCC[C@H]34)c2c1,> 100
3,FC(F)(F)c1ccc2c(c1)nc(-c1ccc(Cl)cc1)n2C[C@@H]1CCCN2CCCC[C@H]12,> 100
4,Clc1cc2nc(Cc3ccc(Br)cc3)[nH]c2cc1Cl,> 100

# Test system: Poliovirus 1
# Experiment: Antiviral activity against Poliovirus type 1 Sabin strain infected in african green monkey Vero 76 cells assessed as reduction in plaque number after 2 days by plaque reduction assay
# Type: functional, organism-based
# Settings: Enterovirus C, 48 h
row,Structure (SMILES),EC50 [µM]
1,c1ccc(-c2nc3ccccc3n2[C@H]2CCCN3CCCC[C@H]23)cc1,> 100
2,Clc1ccc2nc(-c3ccccc3)n([C@@H]3CCCN4CCCC[C@H]34)c2c1,> 100
3,FC(F)(F)c1ccc2c(c1)nc(-c1ccc(Cl)cc1)n2C[C@@H]1CCCN2CCCC[C@H]12,> 100
4,Clc1cc2nc(Cc3ccc(Br)cc3)[nH]c2cc1Cl,> 100

# Test system: Reovirus sp.
# Experiment: Antiviral activity against Reovirus type-1 infected in BHK21 cells assessed as inhibition of virus-induced cytopathogenicity after 3 to 4 days by MTT assay
# Type: functional, organism-based
# Settings: BHK-21
row,Structure (SMILES),EC50 [µM]
1,c1ccc(-c2nc3ccccc3n2[C@H]2CCCN3CCCC[C@H]23)cc1,> 100
2,Clc1ccc2nc(-c3ccccc3)n([C@@H]3CCCN4CCCC[C@H]34)c2c1,> 100
3,FC(F)(F)c1ccc2c(c1)nc(-c1ccc(Cl)cc1)n2C[C@@H]1CCCN2CCCC[C@H]12,> 100
4,Clc1cc2nc(Cc3ccc(Br)cc3)[nH]c2cc1Cl,> 100

# Test system: Vesicular stomatitis virus
# Experiment: Antiviral activity against Vesicular stomatitis virus infected in african green monkey Vero 76 cells assessed as reduction in plaque number after 2 days by plaque reduction assay
# Type: functional, organism-based
# Settings: 48 h
row,Structure (SMILES),EC50 [µM]
1,c1ccc(-c2nc3ccccc3n2[C@H]2CCCN3CCCC[C@H]23)cc1,68
2,Clc1ccc2nc(-c3ccccc3)n([C@@H]3CCCN4CCCC[C@H]34)c2c1,> 100
3,FC(F)(F)c1ccc2c(c1)nc(-c1ccc(Cl)cc1)n2C[C@@H]1CCCN2CCCC[C@H]12,> 100
4,Clc1cc2nc(Cc3ccc(Br)cc3)[nH]c2cc1Cl,> 100

# Test system: not listed separately
# Experiment: Cytotoxicity against mock-infected BHK21 cells after 48 to 96 hrs by MTT assay
# Type: functional
# Settings: Mesocricetus auratus, BHK-21
# Outline: (§1)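 Mock-infected MDBK (6 × 10^5 cells/mL; MEM-E, 10% horse serum, 1 mM pyruvate) or BHK (1 × 10^6 cells/mL; MEM-E, 10% FBS) cells were incubated at 37 °C, 5% CO2 with serial dilutions from 100 µM, 1:5. Viability by MTT after 48–96 h. CC50 from linear regression against untreated controls.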
row,Structure (SMILES),CC50 [µM]
1,c1ccc(-c2nc3ccccc3n2[C@H]2CCCN3CCCC[C@H]23)cc1,> 100
2,Clc1ccc2nc(-c3ccccc3)n([C@@H]3CCCN4CCCC[C@H]34)c2c1,> 100
3,FC(F)(F)c1ccc2c(c1)nc(-c1ccc(Cl)cc1)n2C[C@@H]1CCCN2CCCC[C@H]12,75
4,Clc1cc2nc(Cc3ccc(Br)cc3)[nH]c2cc1Cl,10

# Test system: Bovine viral diarrhea virus 1
# Experiment: Antiviral activity against Bovine viral diarrhea virus infected in MDBK cells assessed as inhibition of virus-induced cytopathogenicity after 3 to 4 days by MTT assay
# Type: functional, organism-based
# Settings: Bovine viral diarrhea virus isolates and strains
row,Structure (SMILES),EC50 [µM]
1,c1ccc(-c2nc3ccccc3n2[C@H]2CCCN3CCCC[C@H]23)cc1,> 100
2,Clc1ccc2nc(-c3ccccc3)n([C@@H]3CCCN4CCCC[C@H]34)c2c1,40
3,FC(F)(F)c1ccc2c(c1)nc(-c1ccc(Cl)cc1)n2C[C@@H]1CCCN2CCCC[C@H]12,> 100
4,Clc1cc2nc(Cc3ccc(Br)cc3)[nH]c2cc1Cl,> 100

# Test system: not listed separately
# Experiment: Selectivity index, ratio of CC50 for african green monkey Vero 76 cells to EC50 for Coxsackievirus B5
# Type: toxicity, cell-based
# Settings: read-out: Ratio CC50/EC50
# Outline: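 Mock-infected Vero-76 cells were tested in parallel on the same 24-well plates as the plaque assays (seeding 4 × 10^5 cells/mL, D-MEM with FBS), with serial compound dilutions at 37 °C, 5% CO2. Viability was read after 48–96 h by crystal violet staining. CC50 by linear regression; selectivity index = Vero-76 CC50/EC50 for CVB-5 or RSV.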
row,Structure (SMILES),selectivity ratio
1,c1ccc(-c2nc3ccccc3n2[C@H]2CCCN3CCCC[C@H]23)cc1,> 1.25
2,Clc1ccc2nc(-c3ccccc3)n([C@@H]3CCCN4CCCC[C@H]34)c2c1,> 3.12
3,FC(F)(F)c1ccc2c(c1)nc(-c1ccc(Cl)cc1)n2C[C@@H]1CCCN2CCCC[C@H]12,1.71

# Test system: not listed separately
# Experiment: Cytotoxicity against mock-infected MDBK cells after 48 to 96 hrs by MTT assay
# Type: cell-based, Bos taurus
# Settings: cattle
# Outline: as §1
row,Structure (SMILES),CC50 [µM]
1,c1ccc(-c2nc3ccccc3n2[C@H]2CCCN3CCCC[C@H]23)cc1,> 100
2,Clc1ccc2nc(-c3ccccc3)n([C@@H]3CCCN4CCCC[C@H]34)c2c1,> 100
3,FC(F)(F)c1ccc2c(c1)nc(-c1ccc(Cl)cc1)n2C[C@@H]1CCCN2CCCC[C@H]12,40
4,Clc1cc2nc(Cc3ccc(Br)cc3)[nH]c2cc1Cl,10
